ChEMBL document CHEMBL1134845, “Syntheses and biological activities of a novel group of steroidal derived inhibitors for human Cdc25A protein phosphatase” (J Med Chem, 2001)
One block for each compound: values may come before it.

Key:
[1] = tested on: HCC 2998; experiment: Growth inhibitory activity was determined against HCC2998 cancer cell line colon cancer; format: functional, Homo sapiens; conditions: Homo sapiens, HCC 2998
Outline: (§1)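 NCI 60 human tumour cell line screen run at the National Cancer Institute. Cell growth and viability read with the protein stain sulforhodamine B, which binds basic amino acids of cells left attached after washing. […] MG MID is the mean GI50 calculated over all panels.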

[2] = tested on: SF-539; experiment: Growth inhibitory activity was determined against SF-539 cancer cell line of CNS cancer; format: functional; conditions: Homo sapiens; outline: as §1
[3] = tested on: SN12C; experiment: Inhibition of Renal cancer in SN12C cancer cell lines; format: functional; conditions: Homo sapiens
[4] = tested on: 786-0; experiment: Inhibition of Renal cancer in 786-0 cancer cell lines; format: functional; conditions: Homo sapiens
[5] = tested on: U-251; experiment: Growth inhibitory activity was determined against U-251 cancer cell line of CNS cancer; format: functional; conditions: Homo sapiens; outline: as §1
[6] = tested on: NCI-H23; experiment: Growth inhibitory activity was determined against NCI-H23 cancer cell line of non-small cell lung cancer; format: functional, Homo sapiens; conditions: Homo sapiens, NCI-H23; outline: as §1
[7] = tested on: OVCAR-8; experiment: Inhibition of Ovarian cancer in OVCAR-8 cancer cell lines; format: functional; conditions: Homo sapiens
[8] = biological target: Receptor-type tyrosine-protein phosphatase C, CD45 (Homo sapiens) (UniProt P08575); experiment: Inhibitory activity tested against human CD45 receptor-type tyrosine-protein phosphatase C
[9] = tested on: COLO 205; experiment: Growth inhibitory activity was determined against COLO 205 cancer cell line colon cancer; format: functional, Homo sapiens; conditions: Homo sapiens, COLO 205; outline: as §1
[10] = tested on: SF-268; experiment: Growth inhibitory activity was determined against SF-268 cancer cell line of CNS cancer; format: functional; conditions: Homo sapiens; outline: as §1
[11] = tested on: A549; experiment: Growth inhibitory activity was determined against A549/ATCC cancer cell line of non-small cell lung cancer; format: functional, Homo sapiens; conditions: Homo sapiens, A549; outline: as §1
[12] = tested on: T47D; experiment: Inhibition of Breast cancer in T-47D cancer cell lines; format: functional; conditions: Homo sapiens
[13] = tested on: NCI-H522; experiment: Growth inhibitory activity was determined against NCI-H522 cancer cell line of non-small cell lung cancer; format: functional; conditions: Homo sapiens; outline: as §1
[14] = tested on: SK-MEL-5; experiment: Growth inhibitory activity was determined against SK-MEL-5 cancer cell line of melanoma; format: functional, Homo sapiens; conditions: Homo sapiens, SK-MEL-5; outline: as §1
[15] = tested on: UO-31; experiment: Inhibition of Renal cancer in UO-31 cancer cell lines; format: functional; conditions: Homo sapiens
[16] = tested on: PC-3; experiment: Inhibition of Prostate cancer in PC-3 cancer cell lines; format: functional; conditions: Homo sapiens
[17] = tested on: BT-549 (Homo sapiens); experiment: Inhibition of Breast cancer in BT-549 cancer cell lines
[18] = tested on: NCI/ADR-RES; experiment: Inhibition of Breast cancer in NCI/ADR-RES cancer cell lines; format: functional; conditions: Homo sapiens
[19] = tested on: LOX IMVI; experiment: Growth inhibitory activity was determined against LOX IMVI cancer cell line of melanoma; format: functional, Homo sapiens; conditions: Homo sapiens, LOX IMVI; outline: as §1
[20] = biological target: T1, M-phase inducer phosphatase 1 (Homo sapiens) (UniProt P30304); experiment: Inhibitory activity tested against cell division cycle 25A (assay using p-nitro phenyl phosphate (pNPP) as substrate)
T1 sequence (whole entry): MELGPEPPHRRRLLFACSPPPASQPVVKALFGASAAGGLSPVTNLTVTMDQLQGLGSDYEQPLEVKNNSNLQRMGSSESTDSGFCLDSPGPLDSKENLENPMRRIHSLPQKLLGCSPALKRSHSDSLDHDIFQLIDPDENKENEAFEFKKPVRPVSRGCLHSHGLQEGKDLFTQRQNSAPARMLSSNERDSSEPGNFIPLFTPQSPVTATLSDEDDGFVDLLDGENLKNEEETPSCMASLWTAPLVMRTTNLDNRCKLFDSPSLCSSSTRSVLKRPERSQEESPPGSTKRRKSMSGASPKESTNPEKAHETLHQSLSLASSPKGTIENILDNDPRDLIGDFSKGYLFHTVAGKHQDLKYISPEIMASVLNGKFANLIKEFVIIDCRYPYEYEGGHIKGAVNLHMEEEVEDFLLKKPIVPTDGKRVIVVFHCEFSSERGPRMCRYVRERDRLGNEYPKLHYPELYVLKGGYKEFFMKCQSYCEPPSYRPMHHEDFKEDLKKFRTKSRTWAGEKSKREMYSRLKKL

[21] = biological target: T1, M-phase inducer phosphatase 1 (Homo sapiens); experiment: (§2) Inhibitory activity tested against cell division cycle 25A (assay using fluorescein diphosphate (FDP) as substrate)
Outline: (§3)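 Recombinant human GST-Cdc25A fusion protein, each batch calibrated so that FDP was dephosphorylated linearly over 20 min. Fluorescein diphosphate was the substrate. Reactions ran 15 min at 25 °C in the dark and were stopped with sodium orthovanadate. Fluorescein monophosphate was read at 485 nm excitation and 530 nm emission. IC50 came from at least two independent runs, each in triplicate.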

[22] = tested on: HT-29; experiment: Inhibition of colon cancer in HT-29 cancer cell lines; format: functional; conditions: Homo sapiens
Outline: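 Soft agar clonogenic assay of anchorage-independent growth, using HT-29 colon and A549 lung adenocarcinoma cells. The value is the compound concentration that cut colony number to 50% of control.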

[23] = tested on: OVCAR-3; experiment: Inhibition of Ovarian cancer in OVCAR-3 cancer cell lines; format: functional; conditions: Homo sapiens
[24] = Inhibitory activity against PSPTase
Outline: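 Human GST-Cdc25A fusion protein, with each batch calibrated for linear dephosphorylation of fluorescein diphosphate over 20 min. Run 15 min at 25 °C in the dark and stopped with sodium orthovanadate. Fluorescein monophosphate read at ex 485/em 530 nm. IC50 from at least two independent determinations, each in triplicate; variation from the mean within ±20%.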

[25] = tested on: BT-549 (Homo sapiens); experiment: Growth inhibitory activity was determined against BT-549 cancer cell line of Breast cancer; conditions: Homo sapiens, BT-549
[26] = tested on: 786-0; experiment: Growth inhibitory activity was determined against 786-0 cancer cell line of Renal cancer; format: functional; conditions: Homo sapiens; outline: as §1
[27] = tested on: SN12C; experiment: Growth inhibitory activity was determined against SN12C cancer cell line of Renal cancer; format: functional; conditions: Homo sapiens; outline: as §1
[28] = tested on: UO-31; experiment: Growth inhibitory activity was determined against UO-31 cancer cell line of Renal cancer; format: functional; conditions: Homo sapiens; outline: as §1
[29] = tested on: OVCAR-3; experiment: Growth inhibitory activity was determined against OVCAR-3 cancer cell line of Ovarian cancer; format: functional; conditions: Homo sapiens; outline: as §1
[30] = tested on: OVCAR-8; experiment: Growth inhibitory activity was determined against OVCAR-8 cancer cell line of Ovarian cancer; format: functional; conditions: Homo sapiens; outline: as §1
[31] = tested on: SK-MEL-5; experiment: Growth inhibitory activity was determined against SK-MEL-5 cancer cell line of melanom; format: functional; conditions: Homo sapiens; outline: as §1
[32] = tested on: HT-29; experiment: Growth inhibitory activity was determined against HT-29 cancer cell line colon cancer; format: functional, Homo sapiens; conditions: Homo sapiens, HT-29; outline: as §1
[33] = tested on: PC-3; experiment: Growth inhibitory activity was determined against PC-3 cancer cell line of Prostate cancer; format: functional; conditions: Homo sapiens; outline: as §1
[34] = biological target: T2, M-phase inducer phosphatase 1 (Homo sapiens, UniProt P30304); experiment: as §2
T2 sequence (P30304 whole entry): T1 sequence (whole entry)
Outline: as §3, with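 “orthovanadate.” for “orthovanadate. Fluorescein monophosphate was read at 485 nm excitation and 530 nm emission.”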

[35] = tested on: NCI/ADR-RES; experiment: Growth inhibitory activity was determined against NCI/ADR-RES cancer cell line of Breast cancer; format: functional, Homo sapiens; conditions: Homo sapiens, NCI/ADR-RES; outline: as §1
[36] = tested on: T47D; experiment: Growth inhibitory activity was determined against T-47D cancer cell line of Breast cancer; format: functional, Homo sapiens; conditions: Homo sapiens, T47D; outline: as §1

Chain of Receptor-type tyrosine-protein phosphatase C, CD45 (Homo sapiens) (P08575 whole entry, looked up): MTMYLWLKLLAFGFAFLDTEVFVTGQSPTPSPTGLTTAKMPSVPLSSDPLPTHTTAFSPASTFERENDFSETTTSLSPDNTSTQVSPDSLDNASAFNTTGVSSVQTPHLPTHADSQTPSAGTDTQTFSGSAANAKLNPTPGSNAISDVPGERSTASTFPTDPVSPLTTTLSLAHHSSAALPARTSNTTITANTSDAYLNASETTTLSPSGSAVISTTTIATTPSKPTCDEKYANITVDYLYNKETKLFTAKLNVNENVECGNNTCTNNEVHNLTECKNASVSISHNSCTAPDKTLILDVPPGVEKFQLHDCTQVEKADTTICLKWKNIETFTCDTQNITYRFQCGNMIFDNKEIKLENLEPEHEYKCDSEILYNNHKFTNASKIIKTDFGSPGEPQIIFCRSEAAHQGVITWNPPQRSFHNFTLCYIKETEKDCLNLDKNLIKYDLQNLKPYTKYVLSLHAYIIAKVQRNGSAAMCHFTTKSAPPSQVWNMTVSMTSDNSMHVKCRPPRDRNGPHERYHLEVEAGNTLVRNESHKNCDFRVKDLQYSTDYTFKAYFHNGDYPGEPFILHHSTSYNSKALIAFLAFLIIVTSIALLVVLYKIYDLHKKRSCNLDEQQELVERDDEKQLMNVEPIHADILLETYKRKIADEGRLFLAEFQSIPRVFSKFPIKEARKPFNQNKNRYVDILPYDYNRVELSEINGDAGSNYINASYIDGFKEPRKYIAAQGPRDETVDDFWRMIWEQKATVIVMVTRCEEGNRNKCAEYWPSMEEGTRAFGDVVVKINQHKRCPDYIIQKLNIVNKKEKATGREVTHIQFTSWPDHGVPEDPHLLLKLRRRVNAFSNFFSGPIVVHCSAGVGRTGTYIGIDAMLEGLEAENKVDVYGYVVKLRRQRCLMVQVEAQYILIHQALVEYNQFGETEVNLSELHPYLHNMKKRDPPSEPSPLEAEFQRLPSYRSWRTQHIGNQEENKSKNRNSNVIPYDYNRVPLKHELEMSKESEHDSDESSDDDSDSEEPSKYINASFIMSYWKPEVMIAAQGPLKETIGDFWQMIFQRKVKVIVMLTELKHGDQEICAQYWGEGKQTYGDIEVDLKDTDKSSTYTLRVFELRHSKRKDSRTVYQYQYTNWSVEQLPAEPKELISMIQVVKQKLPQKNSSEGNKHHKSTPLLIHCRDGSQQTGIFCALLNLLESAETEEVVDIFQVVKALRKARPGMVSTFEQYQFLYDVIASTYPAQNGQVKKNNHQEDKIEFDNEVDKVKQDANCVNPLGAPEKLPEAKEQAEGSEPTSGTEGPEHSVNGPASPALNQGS

GI50 [1]: 4.31 µM | GI50 [4]: 8.69 µM | GI50 [5]: 5.53 µM | GI50 [6]: 7.4 µM | GI50 [7]: 5.53 µM | IC50 [8]: 13.2 µM | GI50 [9]: 5.92 µM | GI50 [11]: 7.33 µM | GI50 [12]: 8.22 µM | GI50 [13]: 17.3 µM | GI50 [14]: 8.83 µM | GI50 [16]: 6.34 µM | GI50 [17]: 5.75 µM | IC50 [20]: 9.3 µM | IC50 [21]: 2.5 µM | GI50 [22]: 6.49 µM | GI50 [23]: 6.77 µM
Compound: C/C(=C\CCCC#N)[C@H]1CC[C@]2(C)[C@@H]([C@H](C)CCCC(C)C)CC[C@H]2[C@@H]1CC(=O)O
GI50 [2]: 10.5 µM | GI50 [3]: 7.73 µM | GI50 [10]: 16.6 µM | GI50 [15]: 9.55 µM | GI50 [18]: 6.44 µM | GI50 [19]: 5.91 µM

Compound: C=C1[C@@H](O)[C@@H]2O[C@]3(CC[C@H](/C=C/[C@@H](C)[C@@H]4CC(C)=C[C@@]5(O[C@H](C[C@@](C)(O)C(=O)O)CC[C@H]5O)O4)O3)CC[C@H]2O[C@@H]1[C@@H](O)C[C@H](C)[C@H]1O[C@@]2(CCCCO2)CC[C@H]1C [OKADAIC ACID]
IC50 [24]: 0.049 µM

GI50 [1]: 18.8 µM | GI50 [25]: 13 µM | GI50 [5]: 14 µM | GI50 [26]: 18.5 µM | GI50 [6]: 19 µM | GI50 [9]: > 25 µM | GI50 [29]: > 25 µM | GI50 [11]: 10.8 µM | GI50 [13]: > 25 µM | GI50 [30]: 13.5 µM | GI50 [31]: > 25 µM | GI50 [32]: 15.7 µM | GI50 [33]: 16 µM | IC50 [34]: 5.9 µM | GI50 [36]: 16.9 µM
Compound: CC(C)CCC[C@@H](C)[C@H]1CC[C@H]2[C@H](CC(=O)O)[C@@H]([C@@]3(C)CCCCC3=O)CC[C@]12C
GI50 [2]: > 25 µM | GI50 [27]: 13.4 µM | GI50 [28]: > 25 µM | GI50 [10]: > 25 µM | GI50 [19]: 16.7 µM | GI50 [35]: 14.6 µM
